# Measured values reported in ChEMBL document CHEMBL1629659, “Bronchopulmonary disposition of micafungin in healthy adult volunteers” (Antimicrob Agents Chemother, 2009).
# Numbered stars: 1 amine (or outer) side, 2 acyl side, 3 side chain; on linkers, the order of the positions; unused ones are H or OH. Bridge positions count the residues as written; N and C are the ends. Square brackets hold non-standard residues; d marks the D form. Peptide text beside a SMILES is read from it. * marks the point of attachment. hTyr(3S-OH,4S-OH,3'-OSO3H) = N[C@H](C(=O)O)[C@H](O)[C@@H](O)c1ccc(O)c(OS(=O)(=O)O)c1; Orn(4R-OH,5R-OH) = O=C([C@H](C[C@@H](O)[C@@H](O)N[*:3])N[*:1])[*:2]; Pro(3S-OH,4S-Me) = C[C@H]1CN[C@H](C(=O)O)[C@H]1O; X1 = CCCCCOc1ccc(-c2cc(-c3ccc(C(=O)*)cc3)no2)cc1; Gln(3R-OH) = NC(=O)C[C@@H](O)[C@H](N)C(=O)O; Hyp = O=C(O)[C@@H]1C[C@@H](O)CN1
# Experiments:
# [1] = Drug concentration in healthy human epithelial lining fluid at 150 mg, iv […] measured after 24 hrs of third postdose by urea dilution method; format: ADME, organism-based; conditions: read-out: Drug uptake
# Method in brief: (§1)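 The first aspirate was discarded and the rest pooled. Cells were pelleted and lysed. Drug in BAL fluid and pellet was measured by HPLC. Urea in BAL and plasma was measured by colorimetric enzymatic assay. ELF and alveolar-cell levels were derived by urea dilution.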
# [2] = Drug concentration in Alveolar macrophage cells of healthy human at 150 mg, iv […] measured after 4 hrs of third postdose by urea dilution method; format: ADME, organism-based; conditions: read-out: Drug uptake; method in brief: as §1
# [3] = Drug concentration in Alveolar macrophage cells of healthy human at 150 mg, iv […] measured after 12 hrs of third postdose by urea dilution method; format: ADME, organism-based; conditions: read-out: Drug uptake; method in brief: as §1
# [4] = Drug concentration in Alveolar macrophage cells of healthy human at 150 mg, iv […] measured after 24 hrs of third postdose by urea dilution method; format: ADME, organism-based; conditions: read-out: Drug uptake; method in brief: as §1
# Plasma [5] = assay: Plasma concentration in healthy human at 150 mg, iv […] measured before third dose; format: ADME, organism-based; conditions: in vivo
# Method in brief: (§2)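 Healthy volunteers (n=15) were given 150 mg micafungin IV over 1 h every 24 h for three doses. Plasma was sampled before and after the third dose (0, 1, 4, 12, 24 h). Quantitation used modified, validated HPLC with a standard curve linear over 0.05–25.0 μg/ml. Interday CV was ≤11.3% and intraday CV <18%.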
# [6] = Plasma concentration in healthy human at 150 mg, iv […] measured after 24 hrs of third postdose; format: ADME, organism-based; method in brief: as §2
# [7] = Cmax in healthy human plasma at 150 mg, iv […]; format: ADME, organism-based; set-up: dose 150 mg, route intravenous
# Method in brief: (§3)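 Fifteen healthy adults received micafungin 150 mg IV, infused over 1 h every 24 h, for three doses. Blood was drawn before the third dose, at end of infusion (1 h), and 4, 12 and 24 h after the third dose. Plasma levels were measured by validated HPLC (linear 0.05–25.0 μg/ml). Parameters came from noncompartmental analysis over the 24-h dosing interval.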
# [8] = AUC ( 0 to 24 hrs) in healthy human plasma at 150 mg, […]; format: ADME, organism-based; set-up: dose 150 mg, time < 24 hr, route intravenous; conditions: iv; method in brief: as §3
# [9] = Volume of distribution in healthy human plasma at 150 mg, iv […]; format: ADME, organism-based; method in brief: as §3
# [10] = Clearance at steady state in healthy human plasma at 150 mg, iv […]; format: ADME, organism-based; method in brief: as §3
# [11] = Half life in healthy human plasma at 150 mg, iv […]; format: ADME, organism-based; method in brief: as §3
# [12] = AUC ( 0 to 24 hrs) in healthy human epithelial lining fluid at 150 mg, iv […]; format: ADME, organism-based; set-up: dose 150 mg, time < 24 hr, route intravenous
# Method in brief: (§4)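 Steady-state ELF and alveolar-cell concentrations were derived by urea dilution from BAL, with one bronchoscopy per subject at 4, 12 or 24 h after the third 150 mg IV dose (five subjects per time). A composite AUC over 0–24 h was calculated across subjects by the trapezoidal rule.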
# [13] = AUC ( 0 to 24 hrs) in Alveolar macrophage cells of healthy human at 150 mg, iv […]; format: ADME, organism-based; set-up: time < 24 hr, dose 150 mg, route intravenous; method in brief: as §4
# [14] = Penetration ratio, ratio of AUC for human epithelial lining fluid to AUC for human plasma; format: ADME; conditions: read-out: Ratio AUC
# Method in brief: (§5)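 Penetration was expressed as composite AUC0-24 in ELF or alveolar cells (urea-dilution-corrected BAL data, trapezoidal rule) divided by plasma AUC0-24 (noncompartmental). Subjects received 150 mg IV daily for three doses.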
# [15] = Penetration ratio, ratio of AUC for alveolar macrophage cells of healthy human to AUC for human plasma; format: ADME, cell-based; conditions: read-out: Ratio AUC; method in brief: as §5
# Aspergillus fumigatus [16] = assay: Antimicrobial activity against germinated Aspergillus fumigatus conidia; format: functional; conditions: read-out: MEC
# Aspergillus fumigatus [17] = assay: Antimicrobial activity against non-germinated Aspergillus fumigatus conidia; format: functional; conditions: read-out: MEC
# [18] = Ratio of Cmax to MEC for Aspergillus; format: functional
# Plasma [19] = assay: Plasma protein binding in healthy human; format: ADME, cell-free
# [20] = Drug concentration in healthy human epithelial lining fluid at 150 mg, iv QD measured after 4 hrs of third postdose by urea dilution method; conditions: read-out: Drug uptake
# [21] = Drug concentration in healthy human epithelial lining fluid at 150 mg, iv QD measured after 12 hrs of third postdose by urea dilution method; conditions: read-out: Drug uptake
# [22] = Drug concentration in healthy human plasma at 150 mg, iv QD measured after 4 hrs of third postdose by high-pressure liquid chromatography method; conditions: read-out: Drug uptake
# [23] = Drug concentration in healthy human plasma at 150 mg, iv QD measured after 12 hrs of third postdose by high-pressure liquid chromatography method; conditions: read-out: Drug uptake
# [24] = Drug concentration in healthy human plasma at 150 mg, iv QD measured after 24 hrs of third postdose by high-pressure liquid chromatography method; conditions: read-out: Drug uptake
compound,measurement,setting,value
"CCCCCOc1ccc(-c2cc(-c3ccc(C(=O)N[C@H]4C[C@@H](O)[C@@H](O)NC(=O)[C@@H]5[C@@H](O)[C@@H](C)CN5C(=O)[C@H]([C@H](O)CC(N)=O)NC(=O)[C@H]([C@H](O)[C@@H](O)c5ccc(O)c(OS(=O)(=O)O)c5)NC(=O)[C@@H]5C[C@@H](O)CN5C(=O)[C@H]([C@@H](C)O)NC4=O)cc3)no2)cc1 [MICAFUNGIN] (X1-[Orn(4R-OH,5R-OH)]T[Hyp][hTyr(3S-OH,4S-OH,3'-OSO3H)][Gln(3R-OH)][Pro(3S-OH,4S-Me)]; lactam 1-C)",concentration at 24 h,[1],0.43 µg/mL
same,concentration at 4 h,[2],10.4 µg/mL
same,concentration at 12 h,[3],8.4 µg/mL
same,concentration at 24 h,[4],14.6 µg/mL
same,Cp,Plasma [5],4.28 µg/mL
same,concentration at 24 h,[6],4.67 µg/mL
same,Cmax,[7],19.1 µg/mL
same,AUC at 24 h,[8],220 µg·h/mL
same,Vd,[9],15 L
same,clearance,[10],11.7 mL/min
same,half-life,[11],14.7 h
same,AUC at 24 h,[12],10.2 µg·h/mL
same,AUC at 24 h,[13],234 µg·h/mL
same,Kp,[14],5
same,Kp,[15],106
same,minimal effective concentration,Aspergillus fumigatus [16],0.25 µg/mL
same,minimal effective concentration,Aspergillus fumigatus [17],0.06 µg/mL
same,Ratio,[18],10
same,PPB,Plasma [19],99%
same,concentration at 4 h,[20],0.52 µg/mL
same,concentration at 12 h,[21],0.44 µg/mL
same,concentration at 4 h,[22],14.8 µg/mL
same,concentration at 12 h,[23],7.4 µg/mL
same,concentration at 24 h,[24],4.8 µg/mL
